The values that follow come from ChEMBL document CHEMBL1153389, “Identification of novel antibacterial peptides by chemoinformatics and machine learning” (2009).

This assay concerns Pseudomonas aeruginosa. Description: Antimicrobial activity against Pseudomonas aeruginosa H1001 expressing luciferase gene assessed as ratio antimicrobial IC50 for drug to Bac2A peptide by luminescence assay. The format is functional. The gist of the method: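 Peptides are made by SPOT synthesis on cellulose, cleaved, and the spots placed in plate wells. Overnight P. aeruginosa H1001 (fliC::luxCDABE) is diluted 1:500 in 100 mM Tris-HCl pH 7.3 with 20 mM glucose and added to the wells. After 30 min, serial dilutions (8 rows) are made. Luminescence is read at 4 h. IC50 is taken from a sigmoid fit and expressed relative to Bac2A run in the same series.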
With `N=C(N)NCCC[C@H](NC(=O)[C@H](CCCNC(=N)N)NC(=O)[C@@H](N)CCCNC(=N)N)C(=O)N[C@@H](Cc1c[nH]c2ccccc12)C(=O)N[C@@H](Cc1c[nH]c2ccccc12)C(=O)N[C@@H](Cc1c[nH]c2ccccc12)C(=O)N[C@@H](Cc1c[nH]c2ccccc12)C(=O)N[C@@H](Cc1c[nH]c2ccccc12)C(=O)N[C@@H](Cc1c[nH]c2ccccc12)C(=O)O`, the “Ratio IC50” value amounted to 1.82.

Turning to `N=C(N)NCCC[C@H](NC(=O)[C@H](CCCCN)NC(=O)[C@H](CCCNC(=N)N)NC(=O)[C@@H](N)CCCNC(=N)N)C(=O)N[C@@H](Cc1c[nH]c2ccccc12)C(=O)N[C@@H](Cc1c[nH]c2ccccc12)C(=O)N[C@@H](Cc1c[nH]c2ccccc12)C(=O)N[C@@H](Cc1c[nH]c2ccccc12)C(=O)N[C@@H](Cc1c[nH]c2ccccc12)C(=O)O`, the “Ratio IC50” value came out at 0.43.

For H-AFRGSRHRM-OH [AFRGSRHRM], the “Ratio IC50” value turned out to be 11.36.

With H-AGGMRKRTR-OH, the “Ratio IC50” value amounted to 25.

Consider H-AMLGGRQWR-OH, for which the “Ratio IC50” value came out at 6.75.

In the case of H-ANRWGRGIR-OH, the “Ratio IC50” value came out at 10.8.

H-ARGKSIKNR-OH: the “Ratio IC50” value came out at 8.35.

In the case of H-ARGRWINGR-OH, the “Ratio IC50” value came out at 7.24.

For the compound H-ASKRVGVRN-OH, the “Ratio IC50” value is recorded as 8.17.

On to H-ATRKGYSKF-OH, for which the “Ratio IC50” value stood at 25.

On to H-ATWIWVFRR-OH, for which the “Ratio IC50” value stood at 4.88.

For the compound H-AWKIKKGRI-OH, the “Ratio IC50” value was found to be 3.59.

Turning to H-FMWVYRYKK-OH, the “Ratio IC50” value turned out to be 1.51.

For the compound H-FVVMKRIVW-OH, the “Ratio IC50” value is given as 5.38.

In the case of H-FVWQKGTNR-OH, the “Ratio IC50” value worked out at 11.3.

On to H-GGIRRLRWY-OH, for which the “Ratio IC50” value came to 1.16.

Turning to H-GGRGTRWHG-OH, the “Ratio IC50” value is 8.6.

Consider H-GIKWRSRRW-OH, for which the “Ratio IC50” value turned out to be 1.06.

As for H-GKFYKVWVR-OH, the “Ratio IC50” value is recorded as 1.21.

Take H-GKRVWGRGR-OH: the “Ratio IC50” value came out at 8.2.

Turning to H-GMRRWRGKN-OH, the “Ratio IC50” value amounted to 6.05.

In the case of H-GRIGGKNVR-OH, the “Ratio IC50” value is given as 9.12.

Consider H-GRMRLWNGR-OH, for which the “Ratio IC50” value came out at 7.91.

With H-GRNGWYRIN-OH, the “Ratio IC50” value amounted to 10.74.

Consider H-GRQISWGRT-OH, for which the “Ratio IC50” value was determined as 8.04.

Turning to H-GRRVMNQKR-OH, the “Ratio IC50” value was found to be 9.83.

For the compound H-GRRWGMGVR-OH, the “Ratio IC50” value amounted to 7.75.

On to H-GRTMNGRW-OH, for which the “Ratio IC50” value is 6.93.

Consider H-GSRRFGWNR-OH, for which the “Ratio IC50” value turned out to be 8.1.

Turning to H-GSRRSVWVF-OH, the “Ratio IC50” value turned out to be 2.3.

For the compound H-GVRSWSQRT-OH, the “Ratio IC50” value came to 8.5.

As for H-GVRVQRNSK-OH, the “Ratio IC50” value is 25.

As for H-GWGGKRRNF-OH, the “Ratio IC50” value is 7.38.

On to H-GWKILRKRK-OH, for which the “Ratio IC50” value was determined as 2.74.

H-GWNTMGRRW-OH: the “Ratio IC50” value turned out to be 6.32.

Consider H-HGVWGNRKR-OH, for which the “Ratio IC50” value is 7.95.

Regarding H-HYKFQRWIK-OH, the “Ratio IC50” value is listed as 2.79.

H-IKRVKRRKR-OH: the “Ratio IC50” value is 2.93.

For H-IKRWWRWWR-OH, the “Ratio IC50” value was 0.23.

For H-IKRWWWRRW-OH, the “Ratio IC50” value was determined as 0.22.

Turning to H-IKWWWRMRI-OH, the “Ratio IC50” value came to 0.39.

Regarding H-ILRVISKRR-OH, the “Ratio IC50” value is 25.

With H-INRKRRLRW-OH, the “Ratio IC50” value is recorded as 4.25.

Regarding H-IRGRIIFWV-OH, the “Ratio IC50” value is given as 0.44.

Take H-IRKKRRRWT-OH: the “Ratio IC50” value was determined as 6.59.

As for H-IRKWRRWWK-OH, the “Ratio IC50” value was 0.41.

For the compound H-IRMWVKRWR-OH, the “Ratio IC50” value was found to be 0.61.

H-IRQWWRRWW-OH: the “Ratio IC50” value is 0.5.

For the compound H-IRRIVRRKI-OH, the “Ratio IC50” value was 11.15.

Take H-IRRRKKRIK-OH: the “Ratio IC50” value is reported as 6.42.

As for H-IRRRKWWWW-OH, the “Ratio IC50” value worked out at 0.21.

For the compound H-IRRRWWWIV-OH, the “Ratio IC50” value was 0.23.

On to H-IRWWKRWWR-OH, for which the “Ratio IC50” value was found to be 0.21.

On to H-IVVRVWVVR-OH, for which the “Ratio IC50” value amounted to 3.5.

H-IWIWRKLRW-OH: the “Ratio IC50” value was found to be 0.46.

Take H-IWKRWRKRL-OH: the “Ratio IC50” value stood at 0.33.

Take H-IWKRWWRRW-OH: the “Ratio IC50” value is recorded as 0.24.

Turning to H-KFRKRVWWW-OH, the “Ratio IC50” value worked out at 0.3.

For H-KFWWWNYLK-OH, the “Ratio IC50” value is reported as 1.81.

As for H-KIRRKVRWG-OH, the “Ratio IC50” value stood at 10.55.

As for H-KIWWWWRRR-OH, the “Ratio IC50” value came to 0.21.

For H-KKRWLWWWR-OH, the “Ratio IC50” value is listed as 0.3.

On to H-KKRWVWVIR-OH, for which the “Ratio IC50” value was 0.35.

For the compound H-KKSKQLWKR-OH, the “Ratio IC50” value was found to be 3.23.

With H-KNNRRWQGR-OH, the “Ratio IC50” value stood at 6.45.

Regarding H-KNRGRWFSH-OH, the “Ratio IC50” value came out at 9.79.

H-KRFWIWFWR-OH: the “Ratio IC50” value is reported as 3.04.

With H-KRKIWWWIR-OH, the “Ratio IC50” value is on record as 0.28.

For H-KRKLIRWWW-OH, the “Ratio IC50” value came out at 0.23.

For H-KRRRIWWWK-OH, the “Ratio IC50” value turned out to be 0.4.

With H-KRWLTWRFR-OH, the “Ratio IC50” value is given as 0.54.

As to H-KRWRWWRWW-OH, the “Ratio IC50” value was 0.28.

Regarding H-KRWVWYRYW-OH, the “Ratio IC50” value was found to be 0.54.

With H-KRWWIRWWR-OH, the “Ratio IC50” value is on record as 0.21.

For H-KRWWIWRIR-OH, the “Ratio IC50” value was determined as 0.35.

Consider H-KRWWKWIRW-OH, for which the “Ratio IC50” value amounted to 0.04.

Take H-KRWWKWWRR-OH: the “Ratio IC50” value worked out at 0.13.

For H-KRWWRKWWR-OH, the “Ratio IC50” value worked out at 0.15.

As to H-KRWWWVWKR-OH, the “Ratio IC50” value is listed as 0.36.

Take H-KRWWWWRFR-OH: the “Ratio IC50” value amounted to 0.24.

As to H-KRWWWWWKR-OH, the “Ratio IC50” value is on record as 0.22.

H-KWRRWKRWW-OH: the “Ratio IC50” value is 0.15.

Consider H-KWWKIWWKR-OH, for which the “Ratio IC50” value is 0.2.

As for H-KWWLVWKRK-OH, the “Ratio IC50” value is reported as 0.23.

On to H-KWWRWWRKW-OH, for which the “Ratio IC50” value amounted to 0.2.

For the compound H-LRFILWWKR-OH, the “Ratio IC50” value stood at 0.88.

For the compound H-LRWRWWKIK-OH, the “Ratio IC50” value was determined as 0.26.

As for H-LVFRKYWKR-OH, the “Ratio IC50” value is recorded as 0.99.

For H-MINRVRLRW-OH, the “Ratio IC50” value came to 2.77.

H-NKTGYRWRN-OH: the “Ratio IC50” value is given as 8.33.

Take H-NQKWSGRRR-OH: the “Ratio IC50” value is 7.97.

H-NRRNGQMRR-OH: the “Ratio IC50” value was found to be 8.41.

As to H-QRNKGLRHH-OH, the “Ratio IC50” value came to 8.76.

H-RGKYIRWRK-OH: the “Ratio IC50” value was 3.83.

In the case of H-RGRRQIGKF-OH, the “Ratio IC50” value came to 8.51.

Consider H-RGRTSNWKM-OH, for which the “Ratio IC50” value was found to be 7.07.

For the compound H-RHWKTWWKR-OH, the “Ratio IC50” value amounted to 0.95.

Turning to H-RIKRWWWWR-OH, the “Ratio IC50” value came out at 0.31.

Regarding H-RIKVIWWWR-OH, the “Ratio IC50” value was found to be 0.51.

Take H-RIWYWYKRW-OH: the “Ratio IC50” value came out at 0.36.

Turning to H-RKIWWWRIR-OH, the “Ratio IC50” value was 0.59.

Consider H-RKRTKVTWI-OH, for which the “Ratio IC50” value came out at 5.11.

As to H-RKRWLWRWW-OH, the “Ratio IC50” value is 0.25.
